The text below walks through data of ChEMBL document CHEMBL1629603, “Voriconazole increases while itraconazole decreases plasma meloxicam concentrations” (Antimicrob Agents Chemother, 2009).

Data set [1] relates to Plasma. Briefly: Fraction unbound in human at 15 mg, po pretreated with itraconazole at 200 mg, po qd for 4 days. As to conditions: in vivo, 96 h. The data set is classed as ADME, organism-based. In short, it runs like this: (§1)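 Plasma drawn 5 h after the single oral dose in each crossover phase (control, voriconazole 400 mg q12h day 1 then 200 mg q12h day 2, or itraconazole 200 mg daily for 4 days, last azole dose 1 h before). Ultrafiltered through a YM30 membrane at 1,200 x g, 25°C, 30 min. Free drug by LC-MS/MS; bound fraction derived from free versus total.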

Data set [2] is described as follows: Protein binding in human at 15 mg, po pretreated with voriconazole at 400 mg, po every 12 hrs for 1 day and 200, po mg every 12 hrs for one additional day measured after 5 hrs last post dose. The data set is classed as ADME, organism-based. As to conditions: plasma, read-out: PPB (converted). In outline:
as §1

For data set [3], the system named is Homo sapiens. Briefly: Inhibition of TxB2 production in human blood at 15 mg, po after 24 hrs by enzyme immunoassay. The data set is classed as functional. In outline:
(§2)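 Ex vivo COX-1 index in healthy volunteers. Blood drawn without anticoagulant before and 5, 8, 12, 24, 48 h after the single oral dose, then clotted 1 h at 37°C. Serum TxB2 measured by enzyme immunoassay. Percent decrease calculated against each subject's own predose baseline, within a crossover with control or azole-pretreated phases.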

Data set [4] deals with Homo sapiens. Kind of data set: Inhibition of TxB2 production in human blood at 15 mg, po after 48 hrs by enzyme immunoassay pretreated with itraconazole at 200 mg, po qd for 4 days. The data set is classed as functional. In short, it runs like this: as §2
For data set [5], the system named is Homo sapiens. Briefly: Inhibition of TxB2 production in human blood at 15 mg, po after 5 hrs by enzyme immunoassay. It is filed as functional. In short, it runs like this: as §2
Data set [6] in a line: Tmax in human at 15 mg, po. It is filed as ADME, organism-based. Conditions: in vivo. In outline: (§3)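 Healthy male volunteers (n=12), randomized three-phase Latin-square crossover with 4-week washout; single oral dose after overnight fast, lunch at 4 h. Venous plasma sampled predose and 1–72 h, stored –70°C; total drug by LC-MS/MS (piroxicam internal standard). Cmax and Tmax read directly from concentration data; AUC0-72 by linear (rising) / log (descending) trapezoidal rule.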

Data set [7] concerns Homo sapiens. Briefly: Inhibition of TxB2 production in human blood at 15 mg, po after 48 hrs by enzyme immunoassay. It is filed as functional. In outline: as §2
Data set [8] is described as follows: Protein binding in human at 15 mg, po pretreated with itraconazole at 200 mg, po qd for 4 days measured after 5 hrs last post dose. The data set is classed as ADME, organism-based. As to conditions: plasma, read-out: PPB (converted). In outline: as §1
The nature of data set [9]: AUC (0 to 72 hrs) in human at 15 mg, po. The data set is classed as ADME, organism-based. Details: dose 15 mg, time < 72 hr, route oral. Conditions: plasma. In short, it runs like this: as §3
Data set [10] deals with Homo sapiens. Kind of data set: Inhibition of TxB2 production in human blood at 15 mg, po after 12 hrs by enzyme immunoassay. The data set is classed as functional. In short, it runs like this:
as §2

Data set [11] is described as follows: Protein binding in human plasma at 15 mg, po after 5 hrs. The data set is classed as ADME, organism-based. Conditions: read-out: PPB (converted). In outline: as §1
Data set [12] relates to Plasma. Briefly: Fraction unbound in human plasma at 15 mg, po. The data set is classed as ADME, organism-based. Conditions: in vivo. In short, it runs like this:
as §1

Data set [13] concerns Homo sapiens. Briefly: Inhibition of TxB2 production in human blood at 15 mg, po measured up to 48 hrs by enzyme immunoassay pretreated with itraconazole at 200 mg, po qd for 4 days. It is filed as functional, organism-based. In short, it runs like this: as §2
Data set [14] concerns Homo sapiens. Kind of data set: Inhibition of TxB2 production in human blood at 15 mg, po after 8 hrs by enzyme immunoassay. It is filed as functional. In short, it runs like this: as §2
Data set [15] in a line: Cmax in human at 15 mg, po. It is filed as ADME, organism-based. Also on record: dose 15 mg, route oral. Conditions: in vivo. In outline:
as §3

Data set [16] has as its system Homo sapiens. Briefly: Inhibition of TxB2 production in human blood at 15 mg, po after 48 hrs by enzyme immunoassay pretreated with voriconazole at 400 mg, po every 12 hrs for 1 day and 200, po mg every 12 hrs for one additional day. The data set is classed as functional. In outline:
(§4)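 Design: 12 healthy males, Latin-square three-phase crossover, 4-week washout; 15 mg oral meloxicam given fasted 1 h after the last voriconazole dose. Blood taken before and at 5, 8, 12, 24, 48 h into glass tubes without anticoagulant, clotted 1 h at 37°C. Serum TxB2 measured by enzyme immunoassay. Reported as percent decrease versus each subject's own baseline.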

The subject of data set [17] is Homo sapiens. Kind of data set: Inhibition of TxB2 production in human blood at 15 mg, po after 24 hrs by enzyme immunoassay pretreated with voriconazole at 400 mg, po every 12 hrs for 1 day and 200, po mg every 12 hrs for one additional day. It is filed as functional. In short, it runs like this: as §4
Data set [18] deals with Homo sapiens. Kind of data set: Inhibition of TxB2 production in human blood at 15 mg, po after 12 hrs by enzyme immunoassay pretreated with voriconazole at 400 mg, po every 12 hrs for 1 day and 200, po mg every 12 hrs for one additional day. It is filed as functional. In short, it runs like this: as §4
The subject of data set [19] is Homo sapiens. Briefly: Inhibition of TxB2 production in human blood at 15 mg, po after 8 hrs by enzyme immunoassay pretreated with voriconazole at 400 mg, po every 12 hrs for 1 day and 200, po mg every 12 hrs for one additional day. It is filed as functional. In outline: as §4
For data set [20], the system named is Homo sapiens. Kind of data set: Toxicity in human assessed as photophobia at 400 mg, po every 12 hrs for 1 day and 200, po mg every 12 hrs for one additional day. It is filed as organism-based. As to conditions: in vivo.
For data set [21], the system named is Homo sapiens. Kind of data set: Inhibition of TxB2 production in human blood at 15 mg, po after 5 hrs by enzyme immunoassay pretreated with voriconazole at 400 mg, po every 12 hrs for 1 day and 200, po mg every 12 hrs for one additional day. The data set is classed as functional. In short, it runs like this: as §4
For data set [22], the system named is Homo sapiens. Kind of data set: Toxicity in human assessed as altered color vision changes at 400 mg, po every 12 hrs for 1 day and 200, po mg every 12 hrs for one additional day. As to conditions: in vivo. The data set is classed as organism-based.
Data set [23] relates to Plasma. Briefly: Fraction unbound in human at 15 mg, po pretreated with voriconazole at 400 mg, po every 12 hrs for 1 day and 200, po mg every 12 hrs for one additional day. It is filed as ADME, organism-based. Conditions: in vivo. In short, it runs like this: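 Healthy volunteers, open-label randomized crossover; 15 mg oral meloxicam given fasted 1 h after the last voriconazole dose. Plasma drawn 5 h post-dose; 1 ml ultrafiltered (YM30 filter, 1,200 x g, 25°C, 30 min). Unbound meloxicam measured by LC-MS/MS (positive ion, piroxicam internal standard; standards 0.5–50 ng/ml), all samples in one run.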

The source made the active and inactive calls. The calls are words filed in the database; no cut-off is given here.

For the molecule `CCC(C)n1ncn(-c2ccc(N3CCN(c4ccc(OCC5COC(Cn6cncn6)(c6ccc(Cl)cc6Cl)O5)cc4)CC3)cc2)c1=O` (stereo not drawn) [ITRACONAZOLE], the Fu with Plasma [1] is recorded as 0.18%.
Take `Cc1cnc(NC(=O)C2=C(O)c3ccccc3S(=O)(=O)N2C)s1` [MELOXICAM]: the figures for the fraction unbound at 5 h in data set [2], in data set [8] and in data set [11] were 0.0017, 0.0018 and 0.0017, respectively. Further, the “inhibition (INH)” value in the data set with Homo sapiens [3] amounted to 28%; in the data set on Homo sapiens [4], 29%; in the data set on Homo sapiens [5], 30%; with Homo sapiens [7], 25%; in the data set with Homo sapiens [10], 56%; with Homo sapiens [14], 37%. Besides, the Tmax (as a rule, the time from dosing to the highest level) in data set [6] was found to be 4 h. Further, the AUC(0-t) – broadly, the area under the concentration-time curve up to a stated or last time point – at 72 h in [9] came out at 32400 ng·h/mL. In addition, in the data set on Plasma [12], the Fu was 0.18%. The inhibition entry in the data set on Homo sapiens [13] was “inactive”. In addition, the concentration in [15] peaked (Cmax) at 1250 ng/mL.
Take `C[C@@H](c1ncncc1F)[C@](O)(Cn1cncn1)c1ccc(F)cc1F` [VORICONAZOLE]: the “inhibition (INH)” value turned out to be 14% in the data set on Homo sapiens [16]; 31% in the data set with Homo sapiens [17]; 49% in the data set on Homo sapiens [18]; 46% in the data set on Homo sapiens [19]; 37% with Homo sapiens [21]. Besides, the Activity result in the data set on Homo sapiens [20] and in the data set on Homo sapiens [22] was “Toxic” each time. Further, the Fu with Plasma [23] was found to be 0.17%.
